From PubChem
Yeast lifespan up: yeast lifespan extension. S. cerevisiae growth with nicotinamide, OD615; deaD strain in restrictive glucose medium. inhibition of the nicotinamide effect, % at 10 µM. actives 0.68% (n = 130,000). AID 775;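 active = inhibition above a set limit, placed 3 SD over the median of all compounds, cut at about 26% in these data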;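 note: 0% = nicotinamide-treated wells and 100% = cells grown without nicotinamide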
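Measured by: optical density (absorbance) at 615 nm; System: modified budding yeast, DeaD strain; Medium: restrictive CSMM-D dextrose medium; Timing: 4 h preincubation then 48 h treatment at 30 °C.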
RAM network inh: inhibitors of the yeast RAM network; actives 1.8% (n = 190,000); S. cerevisiae dse1pr::URA3 reporter, 5-FOA growth OD615, 2 d; analog-sensitive cbk1-as2 kinase mutant strain; inhibition, % at 50 µM;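 active = inhibition above a set limit, 3 SD over mean compound inhibition, cut at about 8.4% in these data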;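 note: 0% = DMSO-only wells with no growth and 100% = 10 µM 1-NA-PP1 full growth; inhibition rescues growth on 5-FOA so higher OD means more RAM inhibition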
WT yeast gro inh: growth inhibition of WT yeast, mitochondrial fusion screen; mitochondrial fusion phenotypic screen, WT strain; inhibition, % at 10 µM; actives 2.1% (n = 190,000); AID 1362; in the data active = inhibition above about 58%; tested in S. cerevisiae
BB579 growth dn: yeast BB579 growth reduction in restrictive medium. S. cerevisiae BB579 growth, OD615, 48 h. inhibition, % at 10 µM. AID 804. actives 0.51% (n = 140,000);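 active = inhibition above a set limit, 3 SD over the mean compound inhibition, cut at about 44% in these data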
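Detection: OD615 turbidity measurement; Material: Saccharomyces cerevisiae DeaD strain BB579, replicative lifespan model yeast; Timing: 48 h exposure, 30 °C; Doses: single 10 µM dose; Medium: CSMM-D restrictive synthetic medium containing dextrose (glucose); Controls: amphotericin B at 10 µg/mL as positive control.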
Cl transport mod: modulates chloride dependent transport by human KCC2 | Q9H2X9 | KCC2 cells, thallium flux FluoZin-2 fluorescence | B-score of Tl+ flux slope (higher = more flux/activation; lower = inhibition) at 10 µM | actives 2.2% (n = 190,000) | AID 1456;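 active = thallium flux slope and its plate-corrected score both differing from the plate sample mean at a set confidence after two filtering rounds, in either direction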;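 note: slope of fluorescence scaled to starting intensity during 10 to 20 s after thallium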
KCC2 sec1: confirmation of human KCC2 transport modulators; shares compounds with Cl transport mod; HEK293-KCC2, thallium flux, FluoZin2 fluorescence; stronger effect = higher value; normalised thallium flux (F/F0 slope) at 10 µM; actives 15% (n = 3,700);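 active = thallium flux slope above the same plate's solvent-only control mean plus 3 SD; inconclusive = the two replicate wells disagree; inactive = no significant difference from solvent-only control wells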
KCC2 bumet counter: thallium flux despite bumetanide block in KCC2 cells, secondary assay 3; shares compounds with Cl transport mod; HEK293-KCC2 + bumetanide/ouabain, thallium flux FluoZin2; stronger effect = higher value; normalized thallium flux at 10 µM; actives 49% (n = 3,700); AID 1714;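 active = thallium entry rate above the same plate's blocked-transporter control wells by more than 3 SD; inconclusive = the two repeat wells disagree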;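 note: raw slope of fluorescence over initial fluorescence between 10 and 20 s after thallium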
KCC2 secondary2: confirmation of human KCC2 transport modulators; actives 23% (n = 3,700); normalized thallium flux at 10 µM; HEK293-KCC2, thallium flux FluoZin2 fluorescence; actives lie on both sides; F/F0 rise rate, 10–20 s post-thallium; shares compounds with Cl transport mod;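 active = thallium flux slope more than 3 SD above or below the plate's solvent-only control mean, mostly below; inconclusive = the two repeat wells disagreed; inactive = no significant shift from solvent-only controls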;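 note: raw slope with 0.1% DMSO as baseline and bumetanide as block control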
HEK counter1: acts in parental HEK cells, KCC2 counter-screen. actives 46% (n = 3,700). thallium flux rate (normalised fluorescence) at 10 µM. AID 1716. shares compounds with Cl transport mod. HEK293 parental cells, thallium flux FluoZin2, ouabain; baseline-ratio fluorescence slope, 10–20 s after thallium;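 active = thallium flux rate significantly above the same plate's solvent-only control wells, beyond their mean plus 3 SD; inconclusive = the two replicate wells gave conflicting results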
KCC2 retest ouab: modulates human KCC2 on retest with ouabain. shares compounds with Cl transport mod. HEK293-KCC2, thallium flux FluoZin2 fluorescence; bidirectional: low = inhibitor, high = activator. raw Tl+ flux slope (below DMSO = inhibition, above = activation) at 10 µM. actives 48% (n = 3,700);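 active = thallium flux slope beyond 3 SD from same-plate DMSO control mean in most replicates, usually higher, sometimes lower; inconclusive = repeat tests gave conflicting results; inactive = no significant difference from controls in most replicates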;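 note: slope of initial-normalized fluorescence between seconds 10 and 20 after thallium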
HEK counter2: acts in parental HEK cells, second KCC2 counter-screen; shares compounds with Cl transport mod; HEK293 parental, thallium flux FluoZin-2 fluorescence slope; thallium flux slope at 10 µM; actives 33% (n = 3,700);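 active = thallium flux slope above the same plate's solvent-control mean plus 3 SD in both duplicate wells; inconclusive = duplicate wells that disagreed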;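 note: run without ouabain in cells lacking the KCC2 cotransporter; slope of fluorescence scaled to its starting value between 10 and 20 s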
Starred values were filed as active, the others as inactive; ? = inconclusive; · = no result given. In the library only some 5.5% were active in any assay of this set; here they are far more common.

SMILES | Yeast lifespan up | RAM network inh | WT yeast gro inh | BB579 growth dn | Cl transport mod | KCC2 sec1 | KCC2 bumet counter | KCC2 secondary2 | HEK counter1 | KCC2 retest ouab | HEK counter2
O=C1N=C(N2CCN(c3cccc4ccccc34)CC2)S/C1=C/c1cccs1 | -7.7 | 5.7 | 24.7 | -69.5 | · | · | · | · | · | · | ·
O=C(/C=C/c1cccc([N+](=O)[O-])c1)Nc1cccc(NC(=O)c2cccs2)c1 | -0.1 | 6.8 | -1.0 | -12.5 | -4.6* | 0.00715 | ? | 0.0246* | 0.0072 | 0.0155* | 0.0104
COc1cc(C(=O)NC(=S)N(C)Cc2ccccc2)cc(OC)c1OC | · | 3.1 | 7.9 | · | 10.9* | 0.0184* | 0.0508* | 0.0312 | 0.0168* | 0.0334* | 0.0122*
Clc1ccc(-c2nnnn2-c2ccc(Cl)cc2)cc1 | · | · | · | · | -0.219 | · | · | · | · | · | ·
Cc1ccc(C(=O)C[n+]2ccc(-c3nnc4n3CCC4)cc2)cc1 | 13.7 | 0.0 | -26.2 | -16.4 | 0.574 | · | · | · | · | · | ·
O=C(O)/C=C/c1cn(Cc2ccccc2)nc1-c1ccccc1 | -13.6 | -0.5 | -7.6 | -42.9 | -3.23* | 0.00695 | 0.00443 | ? | 0.00723 | 0.0154* | 0.00973
CCOC(=O)Cn1nnnc1C(CC)N(Cc1cccs1)Cc1cc2cc(C)ccc2[nH]c1=O (stereo not drawn) | -5.7 | 3.0 | -27.1 | -14.3 | -0.249 | · | · | · | · | · | ·
COc1cc(C2C(C(=O)c3ccco3)=C(O)C(=O)N2CCc2ccccc2)ccc1O (stereo not drawn) | 1.3 | 3.2 | 0.5 | -18.7 | -0.000164 | · | · | · | · | · | ·
O=C(NC(=S)Nc1cccc(NC(=O)c2ccccc2)c1)c1cccc([N+](=O)[O-])c1 | 0.8 | 3.0 | 10.8 | -44.0 | 0.659 | · | · | · | · | · | ·
Fc1ccccc1COc1ccc2ccccc2c1CNc1nn[nH]n1 | · | 4.4 | -7.6 | · | -5.93* | 0.00587 | 0.00428 | 0.0198* | ? | 0.00866* | ?
CCc1nnc(NC(=O)CSc2nnc(COc3ccccc3C)o2)s1 | 9.0 | 1.0 | -26.6 | -15.7 | · | 0.00581 | ? | 0.0251* | ? | 0.0156* | 0.0106
COc1ccccc1NC(=O)CSc1nnc(Cc2ccccc2)o1 | -11.5 | -0.6 | 12.5 | -28.9 | -2.08 | · | · | · | · | · | ·
O=C(CCCn1ncn2c(cc3occc32)c1=O)N1CCc2ccccc2C1 | -5.0 | 0.9 | -7.4 | -25.2 | -2.81* | 0.00526 | 0.00494 | 0.0236* | 0.00739 | ? | 0.0114
COc1ccccc1-c1nnc2sc(COc3ccccc3)nn12 | · | 2.4 | 10.0 | -29.0 | -3.39 | 0.00489 | ? | 0.024* | 0.00636* | 0.0148* | ?
CSc1nnnn1-c1c(C)cccc1C | · | · | · | · | -0.00696 | · | · | · | · | · | ·
CC(=O)c1cccc(NC(=S)NC(=O)c2ccccc2Br)c1 | -1.7 | 2.0 | -10.3 | -26.2 | 7.02* | 0.014* | 0.0764* | 0.0375 | 0.0173* | ? | 0.0134*
Cc1cccc(OCCCCCn2ccnc2)c1 | -7.8 | 1.1 | 11.8 | -34.9 | 0.105 | · | · | · | · | · | ·
O=C(CN1C(=O)NC2(CCCCC2)C1=O)NC1CCCc2ccccc21 (stereo not drawn) | 2.0 | 1.9 | -2.6 | 2.2 | 0.843 | · | · | · | · | · | ·
CCc1ccccc1NC(=S)N=Nc1c(O)n(C)c2ccc(S(=O)(=O)N3CCOCC3)cc12 | 15.3 | 7.4 | 72.1* | -52.6 | 11.1* | 0.0136* | 0.086* | 0.0294 | 0.0311* | 0.0576* | 0.0118*
O=C(N/N=C/c1ccccn1)c1cc(-c2ccc(Br)cc2)nc2ccccc12 | · | · | · | · | 9.42* | 0.0109 | 0.0249* | 0.0349 | ? | ? | ?
COc1ccc(-c2cc(CNC(=O)CN(C)Cc3ccccc3)on2)cc1 | -15.4 | 4.2 | 31.5 | -41.4 | · | 0.00576 | 0.00485 | 0.0235* | 0.00683 | 0.0134* | 0.00941
COc1ccccc1OCc1ccc(C(=O)N2N=C(C(F)F)CC2(O)C(F)F)o1 (stereo not drawn) | -7.6 | 0.1 | 17.5 | -53.5 | -3.32* | 0.00711 | 0.00568 | 0.0254* | 0.00669 | 0.0132* | ?
COc1ccc(C(=O)NC(=S)NCc2ccco2)cc1 | · | · | · | · | 6.8* | 0.0111 | 0.0151* | 0.0322 | ? | ? | 0.0119
O=C(CCCc1c[nH]c2ccccc12)NCc1ccc2c(c1)OCO2 | -9.2 | 1.0 | -25.7 | -11.9 | -4.47* | 0.00679 | 0.00655 | 0.0278 | 0.00654 | ? | 0.00977
O=C(NNC(=O)c1ccc(Oc2ccc(C3SCCS3)cc2)o1)c1ccc(Cl)cc1 | · | · | · | · | 5.4* | 0.00812 | 0.0263* | 0.0309 | 0.0101* | 0.0316* | 0.0103*
SMILES | Yeast lifespan up | RAM network inh | WT yeast gro inh | BB579 growth dn | Cl transport mod | KCC2 sec1 | KCC2 bumet counter | KCC2 secondary2 | HEK counter1 | KCC2 retest ouab | HEK counter2
CS/C(=C\[N+](=O)[O-])Nc1ccc(OC(F)(F)F)cc1 | · | 0.1 | -1.9 | · | -4.2* | 0.00764 | ? | 0.0255* | ? | 0.0138* | 0.0118
CCOC(=O)c1ccc(NC(=O)COC(=O)Cc2csc(-c3ccccc3)n2)cc1 | -6.1 | 2.5 | 18.4 | -32.1 | -4.88* | 0.00609* | 0.0154* | ? | 0.0114* | 0.0164* | 0.0108
N#Cc1nc(COc2ccccc2F)oc1NCc1ccc(F)cc1 | -5.4 | 1.4 | 1.8 | -3.6 | · | 0.00592 | 0.00501 | ? | 0.00749 | ? | 0.0106
COc1ccccc1NC(=S)NC(=O)c1c(-c2ccccc2Cl)noc1C | · | 5.8 | 69.5* | · | 3.75* | 0.0118 | 0.0279* | 0.0364 | ? | 0.0296* | ?
Cc1cccc2cc(CNC3CCCC3)c(Cl)nc12 | · | 1.2 | -3.7 | · | 1.05 | · | · | · | · | · | ·
CCOC(=O)C1(CC/C(C)=N\NC(N)=O)CC(C)(C)OC1=O (stereo not drawn) | -0.3 | 2.7 | 6.2 | -6.9 | -0.0133 | · | · | · | · | · | ·
CCCOC(=O)c1c(NC(=O)/C=C/c2cnn(C)c2C)sc(C(=O)OCC)c1C | -12.0 | 1.4 | 56.2 | -36.2 | 0.196 | · | · | · | · | · | ·
CC1CCC(C(=O)NNC(=O)c2cc(-c3ccco3)[nH]n2)CC1 (stereo not drawn) | · | 1.8 | 15.7 | · | -2.92* | 0.00875 | 0.00626 | 0.0289 | ? | ? | 0.00982
